Assay outcomes (PubChem)
Lipid droplet = modulators of hepatic lipid droplet formation; AML12 mouse hepatocytes, oleate lipid droplets, BODIPY imaging; inhibition, % at 6.5 µM; 240,000 compounds, 0.4% hits; AID 1656;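 active = lipid droplet intensity inhibited by at least 50%, with more than 500 cells counted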
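Technique: fluorescence imaging, 20x objective, two fields per well / Assay system: AML12 hepatocytes (mouse) / Measure: % inhibition of lipid droplet signal / Doses: 6.5 µM single-point dosing / Incubation: overnight exposure / Reagent: 100 µM oleic acid challenge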
L major viab = Leishmania major promastigote growth inhibition | AID 1063 | inhibition, % at 10 µM | 200,000 compounds, 9% hits | Leishmania major promastigotes, resazurin fluorescence viability; in the data active = inhibition above about 50%;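 also: promastigotes grown with compound for 44 hours at 28 °C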
MPTP block = blocks calcium-induced mitochondrial swelling | 360,000 compounds, 1.4% hits | inhibition, % at 10 µM | isolated mouse mitochondria, Ca2+ swelling absorbance, 30 min;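 active = inhibition of 50% or more, scaled per plate between neutral and stimulator controls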;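 also: 0% = DMSO wells given calcium and 100% = 1 mM EGTA wells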
T cruzi inh = T. cruzi replication inhibition. inhibition, % (no concentration beside the values). T. cruzi beta-gal in NIH3T3, luminescence, 90 h. 300,000 compounds, 1.4% hits. AID 1885;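 active = mean inhibition across valid replicates above about 55%, limit read from the data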;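 also: signal also drops with host cell toxicity which is not excluded here; 0% = plate median of DMSO wells and 100% = zero luminescence signal; higher percent means less beta-gal luminescence so fewer parasites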
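Test system: β-gal T. cruzi (Tulahuen C4) inside NIH/3T3 cells / Quantity: 5,000 cells/well / Measured by: luminescence from GalScreen with 0.05% NP40, read after 60 min / Medium: DMEM plus 2% FBS / Measure: parasite load inhibition, % / Reagent: Tulahuen C4 trypomastigotes, 5000/well / Schedule: co-culture of at least 90 h after 3 h attachment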
DTT redox prof = compounds producing H2O2 with reducing agent – biochemical, NIH compound library profiling, artefact control for MLSCN library redox annotation, primary screen; activation, % at 10 µM; AID 878; 200,000 compounds, 0.03% hits; DTT-dependent redox cycling H2O2, phenol red/HRP absorbance; 100% = 100 µM peroxide control, 0% = buffer;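 active = activation of at least 50% relative to the plate's high and low controls in the primary single-dose screen; inactive = activation below 50%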;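 also: compound incubated with DTT at 0.8 mM final as the reducing agent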
An asterisk follows results filed as active; ? = inconclusive; . = not tested or not shown. Many of the other results were omitted from the sample, so hits are more common in it than they were.

SMILES | Lipid droplet | L major viab | MPTP block | T cruzi inh | DTT redox prof
O=C(CSc1cc(Cl)ccc1Cl)NC1CCCc2ccccc21 (stereo unspecified) | -46 | 57* | 4 | 5 | .
COC(=O)CN1C(=S)N(c2ccc(Cl)cc2)C(=O)C1CC(=O)Nc1ccccc1 (stereo unspecified) | 20 | 64* | -28 | 11 | 0
O=C(CSc1nnc2c(Cl)cc(Cl)cn12)N1CCN(c2ccc(F)cc2)CC1 | -13 | 53* | 0 | -1 | .
CCCCN(C)C1=Nc2cccc3cccc1c23 | 0 | 57* | 2 | 9 | 0
Cc1ccc(NC(=O)COC(=O)c2ccc(Cl)nc2)cc1S(=O)(=O)N1CCCCC1 | . | . | 1 | . | .
CCOc1cc(C(c2c(C)[nH][nH]c2=O)c2c(C)[nH][nH]c2=O)ccc1OC(=O)c1cccc([N+](=O)[O-])c1 | 8 | 25 | 0 | 1 | 1
CC(C)c1csc(CN2CCN(Cc3ccc(F)cc3)C(CCO)C2)n1 (stereo unspecified) | -9 | 81* | -1 | 50 | -1
Cc1ccc2nc(N(CCCN(C)C)C(=O)c3sc4ccccc4c3Cl)sc2c1 | 10 | 56* | 0 | 10 | 0
CCc1ccc(NC(=O)CNC(=O)[C@@H]2Cc3ccccc3CN2)cc1 | 3 | . | -1 | -5 | .
CC(NC(=O)c1ccc(S(=O)(=O)Nc2ccccc2Cl)cc1)c1ccncc1 (stereo unspecified) | . | . | 1 | . | .
COc1cccc(OC)c1/C=C/C(=O)NC1CCCCC1 | -11 | . | 1 | 6 | .
CC(C)CCNC(=O)C(c1ccco1)N(Cc1ccccc1)C(=O)c1snc(C(N)=O)c1N (stereo unspecified) | . | 5 | 0 | 14 | -3
CC(C)N(C(=O)CSc1nnc(-c2ccc3c(c2)OCO3)n1C)C(C)C | -7 | 5 | -4 | 5 | -1
Cc1ccc(Nc2nc(-c3ccc(O)c(O)c3)cs2)nc1 | -3 | 99* | . | -30 | -1
Cc1ccc2cc3cc(C(=O)NCCCN4CCCC4=O)oc3nc2c1 | 6 | . | 2 | -5 | .
Cc1cc2c3c(c1C)C1(C(=O)N3C(C)(C)CC2C)C(C#N)=C(N)Oc2cc(O)ccc21 (stereo unspecified) | 17 | 70* | 0 | 15 | 0
CCOC(=O)C1(CCOc2ccccc2)CCN(Cc2ccc(C)o2)CC1 | -16 | 74* | 3 | 27 | -1
COc1ccc(CCNC(=O)c2cc3c(=O)n4ccccc4nc3n(C3CCCCC3)c2=N)cc1 | -3 | . | -1 | 60* | .
Cc1[nH][nH]c(=O)c1C(c1c(C)[nH][nH]c1=O)c1cn(Cc2ccc(F)cc2)c2ccccc12 | -1 | 99* | -1 | . | 0
CNC(=S)Nc1cc(Cl)ccc1Oc1ccccc1 | -3 | 2 | 2 | 2 | 0
COc1ccc(C[C@H]2CN3C(=NC[C@@H]3Cc3ccc(O)cc3)N2C[C@H](C)NC(=O)c2ccc(C)c(Br)c2)cc1 | -1 | . | 0 | 20 | .
Cc1ccccc1-c1cc(C(=O)Nc2nc3c(s2)CCCC3)c2ccccc2n1 | . | 65* | 1 | ? | -7
COc1ccc(C(=O)N2CCC(n3nccc3NC(=O)C3CC3)CC2)cc1F | -4 | . | -3 | -14 | .
Cc1ccc(CNC(=O)CCC2CCCN(Cc3cccc4c3OCO4)C2)o1 (stereo unspecified) | -2 | . | -1 | 52 | .
COc1ccc(COc2cc(-c3cccc(OC)c3)nc3ccc(NC(=O)c4ccc(OC)cc4)cc23)cc1 | 5 | 97* | 0 | 3 | 3
SMILES | Lipid droplet | L major viab | MPTP block | T cruzi inh | DTT redox prof
CC(C)(c1ccccc1)c1ccc(OCCCN2CCNCC2)cc1 | -12 | 100* | 0 | 64* | 0
CC(C)Cn1c(CN2CCN(C)C(CCO)C2)nc2ccccc21 (stereo unspecified) | 0 | . | 1 | 23 | .
O=C(CCS(=O)(=O)c1cccs1)Nc1ccc(C(=O)NC2CCN(Cc3ccccc3)CC2)cc1 | 26 | -6 | 1 | 34 | 0
O=C1NC[C@@H](CCCCN2C[C@H](Cc3ccc(O)cc3)N(Cc3ccccc3)C(=O)C2=O)N(Cc2ccccc2)C1=O | . | . | -1 | . | .
Nc1nc(-c2ccccn2)nc(N)c1Cc1c(F)cccc1Cl | -8 | 101* | -4 | 57* | 0
COCCNC(=O)c1noc2c1CCc1cc(OC)ccc1-2 | -15 | -10 | 1 | 12 | -2
OCCC1CN(C2CCN(c3ccccc3)CC2)CCN1Cc1ccc(F)c(F)c1 (stereo unspecified) | 0 | 93* | 0 | 12 | -1
COc1ccccc1CC(=O)Nc1ncc(C)s1 | -3 | . | 0 | -11 | .
O=C(CSc1ccccc1)N(c1ccc(Br)cc1)c1nccs1 | -6 | 67* | 0 | 14 | 0
Clc1nc(-c2ccccn2)nc2scc(-c3ccccc3)c12 | -17 | 66* | 1 | 14 | 0
CC(CCc1ccc(O)cc1)NC1C2CC3CC(C2)CC1C3 (stereo unspecified) | 3 | 71* | 0 | 6 | 0
Clc1cnc(N/N=C/c2ccco2)c(Cl)c1 | -38 | 67* | 0 | 1 | 0
O=C(NCc1cccnc1)c1cccc(NC(=O)c2ccco2)c1 | 6 | 77* | 1 | -5 | 1
N/C(=N\OC(=O)CSc1ccccc1)c1cccc([N+](=O)[O-])c1 | -23 | 81* | 0 | -4 | 0
CCc1nc2ccc(C(=O)N3CCN(C(C)=O)CC3)cn2c1N(C)C(=O)c1cccc(OC)c1 | . | . | 0 | . | .
COc1ccc(/C=C/c2ccncc2)cc1 | . | 9 | 0 | 74* | 2
CN(C)S(=O)(=O)c1cccc(NC(=O)C2Cc3ccccc3CN2C(=O)c2ccco2)c1 (stereo unspecified) | 10 | . | -2 | 8 | .
Cc1ccccc1C(=O)N/N=C/c1cccc2ccccc12 | -18 | . | 2 | 7 | .
CCN(CC)C(=O)c1c2c(nc3ccccc13)-c1ccccc1CC2 | -14 | 62* | 0 | 9 | -4
COc1cccc(NC(=O)N2CCN(C(=O)C(Cc3ccc(OC)c(OC)c3)NC(C)=O)CC2)c1 (stereo unspecified) | 0 | -2 | -1 | . | -4
Cc1cc(N2CCCC2)nc2ccccc12 | 2 | 14 | 0 | 3 | -1
Cc1ccc(Nc2nc(N)c([N+](=O)[O-])c(NCCO)n2)cc1C | -8 | . | 2 | 7 | .
O=C(N/N=C/c1cc([N+](=O)[O-])ccc1N1CCNCC1)c1ccc([N+](=O)[O-])cc1 | . | 86* | 2 | -5 | -4
COC(=O)c1ccc(CNC(=O)c2ccc(COc3ccccc3)cc2)cc1 | -5 | 69* | 0 | -27 | 1
CC(C)c1ccc(S(=O)(=O)N2CCN(C(=O)C3CC3C)CC2)cc1 (stereo unspecified) | . | . | 0 | 0 | .
Cc1ccc2nc(N=C(N)N)nc(C)c2c1 | -18 | 26 | 0 | 35 | -2
CC(C)c1csc(CN2CCC(CO)(Cc3cccc(F)c3)CC2)n1 | 1 | -3 | -1 | 68* | 0
O=C(Nc1ccnc(-c2ccncc2)n1)c1ccc(Cl)cc1 | -18 | 3 | 2 | -1 | -2
